Key:
Plasmodium falciparum = experiment: Antiplasmodial activity against ring-stage of chloroquine-resistant/mefloquine-sensitive Plasmodium falciparum W2 assessed as parasite growth inhibition after 48 hrs by YOYO-1 dye-based flow cytometric method; format: functional, organism-based; conditions: W2, 48 h
Outline: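 Parasites grown in RPMI-1640 with 10% human serum and synchronized with 5% D-sorbitol. Ring-stage cultures exposed 48 h to graded compound levels (DMSO ≤0.1%), then fixed 48 h in 1% formaldehyde/PBS pH 7.4 at room temperature. Stained with 1 nM YOYO-1 in 0.1% Triton X-100/PBS; parasitemia by flow cytometry. IC50 from non-linear fit of % control parasitemia, duplicate experiments.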

J774 = experiment: Cytotoxicity against mouse J774 cells assessed as decrease in cell survival after 24 hrs by fluorimetric method; format: cell-based; conditions: J774, 24 h
Outline: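 J774 murine macrophages grown in DMEM with 10% de-complemented fetal calf serum under 5% CO2. Fluorescence read at 540 nm excitation and 590 nm emission. Percent survival is compound-well fluorescence divided by that of control wells with cells in a DMSO dilution series (1% to 0.03125% v/v).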

[1] = Selectivity index, ratio of IC50 for mouse J774 cells to IC50 for ring-stage of chloroquine-resistant/mefloquine-sensitive Plasmodium falciparum W2; format: toxicity; conditions: read-out: Ratio IC50

For `O=C1c2ccc(F)cc2C(=O)N1CCNc1ccnc2cc(Cl)ccc12`, the IC50 (Plasmodium falciparum) was 4560 nM.

For `O=C1c2c(Cl)c(Cl)c(Cl)c(Cl)c2C(=O)N1CCCNc1ccnc2cc(Cl)ccc12`, the IC50 (Plasmodium falciparum) was 570 nM.

`O=C1c2c(Br)c(Br)c(Br)c(Br)c2C(=O)N1CCCCCCNc1ccnc2cc(Cl)ccc12` showed an IC50 (Plasmodium falciparum) of 100 nM, an IC50 (J774) of 29100 nM and a selectivity ratio [1] of 291.

Compound `O=C1c2cccc(F)c2C(=O)N1CCCNc1ccnc2cc(Cl)ccc12` has an IC50 (Plasmodium falciparum) of 3960 nM.

With `O=C1c2cccc(F)c2C(=O)N1CCNc1ccnc2cc(Cl)ccc12` the IC50 (Plasmodium falciparum) was 4730 nM.

In the case of `O=C1c2cccc(F)c2C(=O)N1CCCCNc1ccnc2cc(Cl)ccc12`, the IC50 (Plasmodium falciparum) is reported as 640 nM.

`O=C1c2ccccc2C(=O)N1CCNc1ccnc2cc(Cl)ccc12` showed an IC50 (Plasmodium falciparum) of 1110 nM.

Work on `O=C1c2ccccc2C(=O)N1CCCCCCCCNc1ccnc2cc(Cl)ccc12` yielded an IC50 (Plasmodium falciparum) of 140 nM.

`O=C1c2cccc([N+](=O)[O-])c2C(=O)N1CCNc1ccnc2cc(Cl)ccc12` showed an IC50 (Plasmodium falciparum) of 7550 nM.

`O=C1c2cccc(F)c2C(=O)N1CCCCCCNc1ccnc2cc(Cl)ccc12` gave an IC50 (Plasmodium falciparum) of 240 nM.

With `O=C1c2ccc(F)cc2C(=O)N1CCCCCCCCNc1ccnc2cc(Cl)ccc12` the IC50 (Plasmodium falciparum) was 170 nM.

In the case of `O=C1c2ccc(F)cc2C(=O)N1CCCCNc1ccnc2cc(Cl)ccc12`, the IC50 (Plasmodium falciparum) is reported as 420 nM.

In the case of `O=C1c2c(Cl)c(Cl)c(Cl)c(Cl)c2C(=O)N1CCCCCCNc1ccnc2cc(Cl)ccc12`, the IC50 (Plasmodium falciparum) is reported as 460 nM.

In the case of `O=C1c2c(Br)c(Br)c(Br)c(Br)c2C(=O)N1CCNc1ccnc2cc(Cl)ccc12`, the IC50 (Plasmodium falciparum) is reported as 400 nM.

With `O=C1c2c(Cl)c(Cl)c(Cl)c(Cl)c2C(=O)N1CCNc1ccnc2cc(Cl)ccc12` the IC50 (Plasmodium falciparum) was 210 nM.

With `O=C1c2ccc(F)cc2C(=O)N1CCCNc1ccnc2cc(Cl)ccc12` the IC50 (Plasmodium falciparum) was 1190 nM.

Work on `O=C1c2ccccc2C(=O)N1CCCNc1ccnc2cc(Cl)ccc12` yielded an IC50 (Plasmodium falciparum) of 1510 nM.

For `O=C1c2c(Br)c(Br)c(Br)c(Br)c2C(=O)N1CCCNc1ccnc2cc(Cl)ccc12`, the IC50 (Plasmodium falciparum) was 3760 nM.

Compound `C[C@@H]1CC[C@H]2[C@@H](C)C(=O)O[C@@H]3O[C@@]4(C)CC[C@@H]1[C@]32OO4` [ARTEMISININ] has an IC50 (Plasmodium falciparum) of 7 nM.

`O=C1c2ccc(F)cc2C(=O)N1CCCCCCNc1ccnc2cc(Cl)ccc12` gave an IC50 (Plasmodium falciparum) of 120 nM, an IC50 (J774) of 15200 nM and a selectivity ratio [1] of 126.

Work on `O=C1c2cccc(F)c2C(=O)N1CCCCCCCCNc1ccnc2cc(Cl)ccc12` yielded an IC50 (Plasmodium falciparum) of 120 nM, an IC50 (J774) of 28200 nM and a selectivity ratio [1] of 235.

`O=C1c2c(Br)c(Br)c(Br)c(Br)c2C(=O)N1CCCCNc1ccnc2cc(Cl)ccc12` gave an IC50 (Plasmodium falciparum) of 190 nM.

Compound `O=C1c2ccccc2C(=O)N1CCCCCCNc1ccnc2cc(Cl)ccc12` has an IC50 (Plasmodium falciparum) of 110 nM, an IC50 (J774) of 14300 nM and a selectivity ratio [1] of 130.

With `O=C1c2ccccc2C(=O)N1CCCCNc1ccnc2cc(Cl)ccc12` the IC50 (Plasmodium falciparum) was 370 nM.

In the case of `O=C1c2cccc([N+](=O)[O-])c2C(=O)N1CCCCCCNc1ccnc2cc(Cl)ccc12`, the IC50 (Plasmodium falciparum) is reported as 150 nM.

In the case of `O=C1c2c(Cl)c(Cl)c(Cl)c(Cl)c2C(=O)N1CCCCNc1ccnc2cc(Cl)ccc12`, the IC50 (Plasmodium falciparum) is reported as 270 nM.

— ChEMBL document CHEMBL4138199, “Microwave-promoted facile access to 4-aminoquinoline-phthalimides: Synthesis and anti-plasmodial evaluation” (Eur J Med Chem, 2018)
